# In the library only some 1.2% were active in any assay of this set; here they are far more common.
# ARNT-TACC3 inh – disrupts binding between human ARNT and TACC3; Q9Y6A5; AlphaScreen His-ARNT PAS-B/GST-TACC3 binding, luminescence; TACC3 fragment carries E629A point mutation; inhibition, % at 9.99 µM; 390,000 compounds, 0.66% hits;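 active = mean inhibition of replicates at least 50% and at least half of replicates each reaching 50%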;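 note: 0% = complete ARNT plus TACC3 wells and 100% = ARNT alone without TACC3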
# CAL PDZ FP-1 – blocks peptide binding to human CAL PDZ domain. Q9HD26. inhibition, % at 20 µM. 330,000 compounds, 0.02% hits. purified CAL PDZ, TMR-peptide fluorescence polarization, 1 h;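 active = highest replicate inhibition of at least 40%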;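 note: plate controls were DMSO neutral control wells for no effect and unlabeled competitor peptide control wells for full effect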
#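 Material: tagged CAL PDZ protein CerCALP, purified; buffer or medium: sodium phosphate/NaCl buffer pH 7.4 with TCEP, IgG, Thesit; also added: fluorescent TMR peptide probe; schedule: 1 h incubation at room temperature before polarization reading; technique: fluorescence polarization from S- and P-plane intensities, G-factor corrected; control set: unlabelled peptide and DMSO controls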
# CAL PDZ FP-2 – inhibitors of human CAL PDZ peptide binding; AID 602252; purified CAL PDZ, TMR-peptide fluorescence polarization, 1 h; 300,000 compounds, 0.92% hits; Q9HD26; inhibition, % at 24.9 µM;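 active = mean inhibition of at least 30% with at least half of replicates also reaching 30%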;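 note: 0% = DMSO neutral control and 100% = excess unlabeled competitor peptide PRC23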
# CaV13 ICDI inh – Disruptors of the CACNA1D IQ motif to Ca2+-dependent inactivation inhibitor domain association, primary screening, Förster resonance energy transfer in intact living …; HEK cells, CFP/YFP FRET ICDI-IQ, plate reader, 10 min; percent FRET-ratio fall versus neutral wells; inhibition, % at 12.3 µM; 340,000 compounds, 0.098% hits;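 active = mean replicate inhibition of at least 30% and at least 1% of replicates passing that level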;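 note: 0% = median of the neutral control wells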
# * hit, by the source's call; nt = no result given; + = active, no number.
SMILES,ARNT-TACC3 inh,CAL PDZ FP-1,CAL PDZ FP-2,CaV13 ICDI inh
CN(C)c1ccc2c(c1)[C@@H]1C[C@@H](CC(=O)NCc3ccc4c(c3)OCO4)O[C@@H](CO)[C@@H]1O2,12.2,nt,nt,nt
CCOC1=NN(c2ncc(C(F)(F)F)cc2Cl)C(=O)C1,29.7,-0.2,2.1,33.9*
COc1ccc(-c2ccc(-c3nc4c(c(=O)[nH]c(=O)n4Cc4ccccc4)n3C)o2)c([N+](=O)[O-])c1,24.2*,-0.5,-0.6,-2.8
COc1ccc(Cc2nnc(N/N=C/c3ccc(O)cc3O)[nH]c2=O)cc1OC,62.2*,0.6,-0.6,-14.7
CCN(C(=O)c1ccc(=O)[nH]c1)c1c(N)n(Cc2ccccc2)c(=O)[nH]c1=O,1.8,-1.3,nt,-16.6
CC(=O)c1ccc(-c2ccc(C(=O)Nc3nc(-c4ccccn4)cs3)o2)cc1,49.6*,-1.0,-22.2,-17.8
C[C@@H]1CN([C@H](C)CO)C(=O)c2cc(NC(=O)Nc3ccccc3)ccc2O[C@@H]1CN(C)S(=O)(=O)c1ccccc1,0.1,nt,nt,nt
O=C(CN1CCCC1)Nc1ccccc1C(=O)c1ccccc1,6.9,-2.6,-4.9,-4.0
Cc1cc(=O)oc2c1c(C)nn2-c1nn[nH]n1,63.5*,0.1,5.8,-3.8
O=C1c2cccc3cccc(c23)C(=O)N1Cc1cccnc1,-0.5,-0.9,-1.6,-4.4
NC(=O)c1cc(S(=O)(=O)N2CCCC2)ccc1OCCOc1ccccc1F,-3.0,0.0,44.0*,-6.4
O=C(CC(c1ccccc1)c1ccccc1)Nc1ccncc1,0.1,-2.8,81.2*,-4.9
CC1(C)Cc2ccccc2C(Nn2cnnc2)=N1,0.3,-2.9,1.6,-6.9
CC(C)(C)C(=O)NNC(=O)C1CC1(c1ccccc1)c1ccccc1 (stereo not drawn),-1.3,0.7,35.0*,-17.1
O=C(CCN1CCCCC1)N[C@@H]1CC[C@@H](CCn2cc(-c3ccc(F)cc3)nn2)O[C@@H]1CO,-7.8,nt,nt,nt
CCOc1ccc(C(=O)CCNC(Cc2cnc[nH]2)C(=O)O)cc1 (stereo not drawn),60.9*,-2.5,-1.6,-9.5
O=C(CCCCn1c(=O)[nH]c2ccccc2c1=O)NCCC1=CCCCC1,-8.3,-1.0,83.3*,-16.8
Cc1ccccc1NCc1ccc(O)c2ncccc12,-128.7,-2.6,-1.2,-7.9
O=S(=O)(c1cc(C(F)(F)F)ccc1Cl)N1CCN(c2ncnc3ccccc23)CC1,-5.0,-0.6,61.8*,-5.7
COc1ccc(CN(C)C[C@H]2OCc3cn(nn3)CCCC(=O)N([C@@H](C)CO)C[C@H]2C)cc1,-37.6,nt,nt,nt
O=C(CSc1nncs1)Nc1cc(S(=O)(=O)N2CCOCC2)ccc1N1CCCC1,-5.1,-2.0,-2.7,-5.3
COCCNS(=O)(=O)c1cc(-c2nn(C)c(=O)c3ccccc23)ccc1C,3.0,-3.4,1.7,nt
COc1ccc(NC(=O)Nc2cccc3c2O[C@@H](CN(C)C(=O)Nc2c(C)noc2C)[C@H](C)CN([C@@H](C)CO)C3=O)cc1,-2.3,nt,nt,nt
COc1ccc2cc(N3CCCC3=O)ccc2c1,-19.2,-0.6,84.9*,-5.4
C/C(Cl)=C\Cn1c(O)c(N=NC(N)=S)c2ccccc21,-2.0,0.6,75.6*,-7.5
SMILES,ARNT-TACC3 inh,CAL PDZ FP-1,CAL PDZ FP-2,CaV13 ICDI inh
CCCN1[C@@H]2c3ccc(C4=CCCC4)c(=O)n3C[C@H]1[C@H](CO)[C@H]2C(=O)NCCOC,-4.8,nt,nt,nt
O=C(/C=C\c1ccc2c(c1)OCO2)CC1(O)C(=O)Nc2ccccc21 (stereo not drawn),-4.9,nt,89.0*,1.9
C[C@@H]1CCCCO[C@@H](CN(C)S(C)(=O)=O)[C@@H](C)CN([C@H](C)CO)C(=O)c2cc(NS(C)(=O)=O)ccc2O1,2.1,nt,nt,nt
N#CCCN(Cc1ccccc1)S(=O)(=O)c1cccs1,-24.8,nt,61.5*,-3.8
O=C(CCCc1nc(-c2ccc(Cl)cc2)no1)NC1CCCC1,3.7,-0.8,73.7*,nt
CC(=O)N1CCC(=NNc2ncc(C(F)(F)F)cc2Cl)CC1,47.8*,-1.9,-2.4,2.0
CCOC(=O)c1c(C)[nH]c(N=Nc2cccc(OC)c2)c1C,7.2,16.1,-6.1,2.8
c1cc2ccc3ccc(-n4cnnn4)c4ccc(c1)c2c34,-2.9,nt,118.9*,-2.6
OCCC#Cc1ccc(CN2CCN(C3CCCCC3)C(CCO)C2)cc1 (stereo not drawn),-3.7,-0.1,4.7,-6.8
O=C(O)c1ccc(N/N=C/c2cn(Cc3ccccc3F)c3ccccc23)cc1,0.5,-0.9,-4.5,-5.1
COc1ccc(CN2C(=O)c3cccnc3C2=O)cc1S(=O)(=O)NCc1ccc(C)cc1,1.4,0.6,-2.6,-5.6
CCOc1ccccc1C(=O)NCC(=O)OCC(=O)N1CCCC1,-25.2,0.1,44.2*,-6.7
CCOC(=O)N1CCC(=NNc2ncc(C(F)(F)F)cc2Cl)CC1,0.6,-1.1,-2.7,-0.2
COc1ccc(S(=O)(=O)N2Cc3ccccc3CC2C(=O)O)cc1 (stereo not drawn),15.5,-0.1,-0.2,-5.0
Cc1cc(=O)oc2cc(OC(=O)c3cncc(Br)c3)ccc12,-0.4,-5.3,-4.0,44.8*
CC(C)CNC(=O)COC(=O)CCC(=O)c1ccc(Cl)cc1,-1.6,40.9*,13.4,-2.8
O=C(c1cccc(F)c1)N1C[C@H]2[C@@H](c3ccccc31)[C@@H](CO)N2C(=O)c1ccccn1,-9.2,nt,nt,nt
O=C(O)CCCNc1cc(N2CCN(C(=O)c3ccco3)CC2)c2noc3c2c1C(=O)c1ccccc1-3,45.7*,1.0,-10.9,-2.9
Cc1cccc(-c2nc(N)nc(N)n2)c1,-4.0,0.4,33.8*,-1.5
Cc1ccccc1OCC(=O)OCC(=O)c1cc(C)n(C2CC2)c1C,0.9,-2.2,46.5*,-5.9
CCOc1cc(/C=N/n2c(C)nc3sc(C)c(C)c3c2=O)ccc1O,-5.8,-0.3,72.0*,-6.5
CO[C@H]1CN(C)C(=O)c2cc(NC(=O)C3CC3)ccc2OC[C@H](C)N(C)C[C@H]1C,-9.5,nt,nt,nt
COc1ccc(C(=O)Oc2c(CN3CCOCC3)cc(Cl)c3cccnc23)cc1OC,nt,nt,nt,-6.1
COc1cc(CNCc2ccccn2)ccc1OCC(N)=O,49.0*,0.1,1.4,-7.7
O=C(COc1ccccc1)Nc1cccc(-c2nnc(-c3ccccc3)o2)c1,-3.5,-5.9,10.3,nt
O=C(NCc1ccccc1)c1ccc2ccccc2n1,-10.0,-1.4,nt,-3.4
COc1cccc(S(=O)(=O)N[C@@H]2CC[C@H](CCn3cc(-c4ccccc4)nn3)O[C@H]2CO)c1,11.5,nt,nt,nt
Oc1cccc(/C=N/NC(=S)Nc2cccnc2)c1O,65.8*,-0.3,-1.7,-6.3
CCn1ccnc1CNCc1cn(-c2cc(C)ccc2C)nc1-c1ccccc1,nt,-3.6,1.2,-17.7

# Assay outcomes deposited in PubChem BioAssay by Broad Institute.
